Results: ChEMBL document CHEMBL1141763, “Limnophilaspiroketone, a highly oxygenated phenolic derivative from Limnophila geoffrayi” (J Nat Prod, 2005)

Target: NAD(P)H dehydrogenase [quinone] 1 (Homo sapiens) (UniProt P15559)
Assay: Induction of quinone reductase
Outline: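 Quinone reductase induction measured in cultured mouse Hepa 1c1c7 hepatoma cells, following a previously described method. Activity is reported as CD, the concentration that doubles QR induction, in µg/mL.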

NAD(P)H dehydrogenase [quinone] 1 (Homo sapiens), sequence (P15559 whole entry): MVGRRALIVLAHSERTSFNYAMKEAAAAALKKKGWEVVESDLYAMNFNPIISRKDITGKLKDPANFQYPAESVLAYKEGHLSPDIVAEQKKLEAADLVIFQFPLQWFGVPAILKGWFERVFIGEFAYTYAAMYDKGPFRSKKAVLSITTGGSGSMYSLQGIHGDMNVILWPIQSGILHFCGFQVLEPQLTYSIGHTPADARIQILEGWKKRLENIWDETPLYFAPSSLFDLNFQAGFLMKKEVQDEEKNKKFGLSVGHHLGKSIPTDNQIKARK

SMILES | CD
CC(C)=CCC/C(C)=C\CC/C(C)=C\Cc1cc(C(=O)O)ccc1O | > 20 µg/mL
CC1(C)CC[C@]2(C(=O)O)CC[C@]3(C)C(=CC[C@@H]4[C@@]5(C)CC[C@H](O)[C@@](C)(CO)[C@@H]5CC[C@]43C)[C@@H]2C1 | > 20 µg/mL
C[C@@H]1CC[C@]2(C(=O)O)CC[C@]3(C)C(=CC[C@@H]4[C@@]5(C)CC[C@H](O)[C@](C)(CO)[C@@H]5CC[C@]43C)[C@@H]2[C@]1(C)O | > 20 µg/mL
COC(=O)[C@@]1(O)C(OC)=C(OC)C(=O)[C@]12OC(c1ccc(O)cc1)=CC2=O | > 20 µg/mL
COc1c(OC)c(O)c2c(=O)cc(-c3ccc(O)cc3)oc2c1O | > 20 µg/mL
C=C(C)[C@@H]1CC[C@]2(C(=O)O)CC[C@]3(C)[C@H](CC[C@@H]4[C@@]5(C)CC[C@H](O)C(C)(C)[C@@H]5CC[C@]43C)[C@@H]12 | > 20 µg/mL
COc1ccc(-c2cc(=O)c3c(O)c(OC)c(O)c(OC)c3o2)cc1 | > 20 µg/mL
COc1ccc(-c2cc(=O)c3c(O)c(OC)c(OC)c(OC)c3o2)cc1 | > 20 µg/mL
CC1(C)CC[C@]2(C(=O)O)CC[C@]3(C)C(=CC[C@@H]4[C@@]5(C)CC[C@H](O)C(C)(C)[C@@H]5[C@H](O)C[C@]43C)[C@@H]2C1 | > 20 µg/mL
